Screening results deposited in PubChem BioAssay by several laboratories.
GalR3 antagonist = human GalR3 antagonism; 360,000 compounds, 0.44% hits; O60755; HEK293 GalR3-CNG cAMP membrane potential fluorescence; galR3 body fused to GalR1 C-terminus; inhibition, % at 3 µM; AID 651719;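 active = inhibition above the screen-wide average plus 3 SD, cut at about 13% in these data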;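 note: forskolin and galanin both at EC90 stimulate the cells; cAMP rise reported by CNG channel membrane potential dye signal; 0% = forskolin plus galanin with DMSO and 100% = forskolin alone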
Target sequence (O60755 1-299 limits assumed): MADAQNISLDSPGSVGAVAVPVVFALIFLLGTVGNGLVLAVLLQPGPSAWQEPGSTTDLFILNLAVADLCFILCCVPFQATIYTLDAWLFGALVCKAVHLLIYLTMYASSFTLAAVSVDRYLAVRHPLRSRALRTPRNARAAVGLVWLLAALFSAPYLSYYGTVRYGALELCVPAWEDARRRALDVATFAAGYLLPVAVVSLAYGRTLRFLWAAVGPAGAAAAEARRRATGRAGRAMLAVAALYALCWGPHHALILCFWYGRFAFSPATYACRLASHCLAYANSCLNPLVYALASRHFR
GASC-1 inh = inhibitors of human GASC-1 (JMJD2C) demethylase; Q9H3R0; GST-JMJD2C(1-420) H3K9me3 demethylation, DELFIA europium; inhibition, % at 2.35 µM; 330,000 compounds, 0.069% hits;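 active = more than half of a compound's replicate wells show inhibition beyond 50%, single wells judged on their own value; inconclusive = some, but no more than half, of replicates pass 50% inhibition; inactive = no replicate passes 50% inhibition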;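 note: signal counts dimethyl H3K9 product captured on neutravidin plate; 0% = median of DMSO wells and 100% = 0.3 times that DMSO median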
NR2E3 ag-1 = agonists of human NR2E3 nuclear receptor; AID 602229; Q9Y5X4; CHO-S Gal4-NCOR/VP16-NR2E3 two-hybrid, luciferase; 360,000 compounds, 0.35% hits; inhibition of corepressor binding, % at 3.98 µM;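 active = inhibition above the mean of all tested compounds plus 3 SD, cut at about 70% in these data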;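 note: 0% = DMSO with NR2E3 transfected cells and 100% = cells lacking NR2E3 construct; higher means lower luciferase signal from less NR2E3 corepressor binding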
Target sequence (Q9Y5X4 whole entry, looked up, the tested form may be a part): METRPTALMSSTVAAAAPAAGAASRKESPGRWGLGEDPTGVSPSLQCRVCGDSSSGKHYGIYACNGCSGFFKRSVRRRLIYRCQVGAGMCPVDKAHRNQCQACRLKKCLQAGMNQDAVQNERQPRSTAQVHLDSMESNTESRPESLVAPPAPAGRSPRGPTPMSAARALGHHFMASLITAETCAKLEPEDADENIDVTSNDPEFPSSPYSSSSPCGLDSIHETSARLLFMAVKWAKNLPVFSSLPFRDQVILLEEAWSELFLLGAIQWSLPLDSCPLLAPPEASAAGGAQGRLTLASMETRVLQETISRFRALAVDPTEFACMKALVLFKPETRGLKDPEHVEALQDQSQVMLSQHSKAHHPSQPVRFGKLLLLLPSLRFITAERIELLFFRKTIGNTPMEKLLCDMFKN
Jurkat NFkB inh = lowers PMA/ionomycin-induced NF-kB signal in Jurkat cells; PMA/ionomycin-induced NF-kB luciferase reporter, luminescence; AID 435003; 330,000 compounds, 0.53% hits; inhibition, % at 4 µM; in the data active = inhibition above about 50%
697 NFkB inh = lowers PMA/ionomycin-induced NF-kB signal in 697 B cells; 697 B-cell NF-kB luciferase reporter, 16 h; 330,000 compounds, 0.33% hits; inhibition, % at 4 µM; in the data active = inhibition above about 35%
NR2E3 ag-2 = NR2E3 (human) agonism; Q9Y5X4; GST-NR2E3/biotin-RetCOR TR-FRET, 1536-well; inhibition of corepressor binding, % at 4.78 µM; 320,000 compounds, 0.12% hits;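 active = percent inhibition above the cutoff of mean plus 3 SD of all tested compounds, set per screening campaign, cut at about 20% in these data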;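 note: 0% = DMSO wells and 100% = biotin wells as full block of FRET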
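Material: NR2E3–RetCOR corepressor complex | Quantity: 1.35 nM GST-tagged NR2E3 final | Schedule: 5 h at 4 °C | Replication: Singlicate compound wells | Reagent: RetCOR corepressor, biotinylated, 7 nM | Controls: Biotin wells as high control, 0.6% DMSO wells as low control | Signal: TR-FRET, Eu(K)-anti-GST donor, streptavidin-D2 acceptor, ex 340, em 617/671 nm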
NR2E3 agonist cf = confirmation of human NR2E3 nuclear receptor agonists | shares compounds with NR2E3 ag-2 | cell-free NR2E3 corepressor release, TR-FRET, 5 h | activation (reported as inhibition), % at 3.98 µM | 360 compounds, 39% hits; in the data active = activation above about 20%
PPARg-NCOR2 ctr = counter-screen for NR2E3 agonists: human PPARgamma-NCOR2 interaction agonists; shares compounds with NR2E3 ag-2; TR-FRET PPARg-NCOR2 coregulator interaction, biochemical; inhibition, % at 3.98 µM; 360 compounds, 45% hits; in the data active = inhibition above about 20%;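 note: 0% = DMSO vehicle and 100% = wells without protein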
Jurkat NFkB conf = inhibitors of the PMA/ionomycin-induced NF-kB reporter in Jurkat cells, retest | 2,700 compounds, 27% hits | Jurkat NF-kB luciferase, 16 h | inhibition, % at 4 µM | shares compounds with Jurkat NFkB inh;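 active = inhibition reaching about 45% at 4 µM in either replicate, limit read from the data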;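 note: plate controls were PMA/ionomycin stimulated DMSO wells for no effect and unstimulated DMSO wells for full effect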
An asterisk follows results filed as active; i = inactive; ? = inconclusive; . = not tested or not shown. An excerpt weighted towards active compounds, which were near 1.5% of everything screened.

SMILES	GalR3 antagonist	GASC-1 inh	NR2E3 ag-1	Jurkat NFkB inh	697 NFkB inh	NR2E3 ag-2	others
C[C@]12CCC3C(CC[C@@H]4C[C@H](O)CC[C@]34C)C1CCC2=O (some centres undefined)	-3	-4	-6	5	8	.
COc1ccc(-n2cnc3cc(C(=O)N4CCC5(CC4)OCCO5)ccc32)cc1	-3	2	-53	50*	-11	-1	Jurkat NFkB conf=8
C/C=C(\C)C(=O)N[C@@H](c1ccccc1)[C@@H](O)C(=O)O[C@H]1C[C@@]2(O)[C@@H](OC(=O)c3ccccc3)C3[C@](C)(C(=O)[C@H](OC(C)=O)C(=C1C)C2(C)C)[C@@H](O)C[C@H]1OC[C@@]31OC(C)=O (some centres undefined)	-3	6	-11	66*	-14	1	Jurkat NFkB conf=71*
COc1ccc(CC(=O)N2CCN(C)CC2)cc1	-5	-2	-5	12	14	0
O=C(c1cccn2c(=O)c3cc(Br)ccc3nc12)N1CCC2(CC1)OCCO2	-5	16	-16	-5	3	0
COc1cccc(C2CCN(CC(=O)Nc3cc(Cl)ccc3OC)CC2O)c1 (centres undefined)	-11	-8	-24	-34	-18	3
NC(Cc1cc(O)c(O)cc1O)C(=O)O (centres undefined)	.	.	.	2	9	25*	NR2E3 agonist cf=38*;PPARg-NCOR2 ctr=2
C[CH2][Hg][S]c1ccccc1C(=O)O	-7	.	93*	31	-84	4
CCS(=O)(=O)NCc1nnc2n1-c1ccc(Br)cc1C(c1ccccc1Cl)=NC2	-6	-3	7	-7	4	3
C/C=C(\C)C(=O)N[C@@H](c1ccccc1)[C@@H](O)C(=O)O[C@H]1C[C@@]2(O)[C@@H](OC(=O)c3ccccc3)C3[C@](C)(C(=O)[C@H](O)C(=C1C)C2(C)C)[C@@H](O)C[C@H]1OC[C@@]31OC(C)=O (some centres undefined)	-2	?	-32	70*	6	-5	Jurkat NFkB conf=64*
CC(=O)OC1CC(OC2C(O)CC(OC3C(O)CC(OC4CCC5(C)C(CCC6C5CCC5(C)C(C7=CC(=O)OC7)CCC65O)C4)OC3C)OC2C)OC(C)C1OC1OC(CO)C(O)C(O)C1O (centres undefined)	22*	.	-9	.	.	.
CCN1C(=O)C(=C2C=C(C)N(Cc3ccco3)C(C)=C2)C(=O)N(CC)C1=S	-6	3	-2	-12	-8	25*	NR2E3 agonist cf=14;PPARg-NCOR2 ctr=17
COc1cccc(OC)c1C1=NCC(=O)Nc2c1oc1ccc(Br)cc21	-4	7	5	56*	-45	-1	Jurkat NFkB conf=61*
Cc1cc(O)c2c(c1)C(=O)C13C(=C2O)C(=O)[C@H]2[C@@H](O)[C@@H]1[C@H]1[C@H](O)[C@@H]3C(=O)C3=C(O)c4c(O)cc(C)cc4C(=O)C312 (some centres undefined)	.	-4	102*	4	28	1
CCOC(=O)C(NC(=O)C(Cc1ccc(N(CCCl)CCCl)cc1)NC(C)=O)C(C)C (centres undefined)	-3	2	-37	-10	-1	-1
CCn1nc(-c2cccs2)nc2c(=O)n(C)c(=O)nc1-2	.	.	106*	.	.	.
COC(=O)C1=C(c2cc3ccccc3s2)C[C@@H]2CC[C@H]1N2C(=O)NCCNC(C)=O	-4	-3	-7	3	10	5
COc1ccccc1NC(=O)c1cn(CCC#N)nc1-c1cccc(Cl)c1	-10	-3	-8	2	-3	.
c1ccc2c3c(ccc2c1)OCC1CONC31 (centres undefined)	-4	82*	.	21	13	-3
COc1cc2c(cc1OC)-c1c(OC)c(OC)cc3c1C(C2)N(C)CC3 (centres undefined)	-9	?	-20	29	-14	2
COc1cc([C@@H]2c3cc4c(cc3[C@@H](OC)[C@H]3COC(=O)[C@H]23)OCO4)cc(OC)c1O	-9	-6	-35	57*	-68	-1	Jurkat NFkB conf=47*
COP(=O)(OC)OC=C(Cl)Cl	-5	.	.	.	.	.
CCN1C(=O)C(=C/C=C/c2ccco2)C(=O)N(CC)C1=S	0	38	-14	2	-8	-1
CC(C)C(O)(C(=O)OCC1=CCN2CCC(O)C12)C(C)O (centres undefined)	-7	.	8	.	.	.
Cc1cc(C)cc(OCCOc2cccc(C=C3C(=O)NC(=O)NC3=O)c2)c1	-2	68*	-55	-9	-40	1
SMILES	GalR3 antagonist	GASC-1 inh	NR2E3 ag-1	Jurkat NFkB inh	697 NFkB inh	NR2E3 ag-2	others
CCOC(=O)c1cccc(C2=C(CNC(=O)c3ccc([N+](=O)[O-])cc3)[C@H]3CC[C@@H](C2)N3Cc2ccccc2)c1	-8	.	-6	.	.	.
O=[N+]([O-])c1ccc(C2C3C(c4ccccc4)=NC4(CCCC4)N32)cc1 (centres undefined)	-4	-7	5	-12	-3	0
COC(=O)C(Cc1ccc(N(CCCl)CCCl)cc1)N=Cc1ccccc1O (centres undefined)	-8	6	10	51*	-107	1	Jurkat NFkB conf=46
COc1ccc(-c2cc(=Nc3ccccc3)c3cc(C)ccc3o2)cc1	-6	32	-167	-155	-188	0	Jurkat NFkB conf=-140
C[C@@H]1CC[C@H]2[C@@H](C)C(=O)O[C@@H]3O[C@@]4(C)CC[C@@H]1[C@]32OO4	-1	i	-2	20	-14	1
CC12CC(=O)C3C(CCC4CC(=O)C=CC43C)C1CCC2=O (centres undefined)	-5	.	4	.	.	.
O=C1NC(=O)N(Cc2ccccc2)C(=O)/C1=C/C=C/c1ccco1	2	58*	-17	-8	21	5
COc1cc2c(cc1OC)-c1c3c(cc4c1[C@@H](C2)N(C)CC4)OCO3	1	-6	-55	60*	-139	-1	Jurkat NFkB conf=31
CCc1cc(OC)c(CCN)cc1OC	-6	.	.	.	.	.
CC1CCCCC1NC(=O)CNC(=S)N1CC2CC(C1)c1cccc(=O)n1C2 (centres undefined)	-7	-1	-14	3	5	-1
